The text below walks through data of ChEMBL document CHEMBL2390926, “Identification of novel FLT3 kinase inhibitors” (Eur J Med Chem, 2013).

Molecules are shown by their SMILES. Calls of active or inactive are those of the source. No cut-off for these calls is given here.

In test [1] the target is Tyrosine-protein kinase Yes (Homo sapiens) (UniProt P07947). Briefly: Inhibition of YES (unknown origin) transfected in mouse Ba/F3 cells at 5 uM after 24 hrs. The class given is cell-based. Particulars: BaF3.
Tyrosine-protein kinase Yes (Homo sapiens), sequence (P07947 2-543 limits assumed): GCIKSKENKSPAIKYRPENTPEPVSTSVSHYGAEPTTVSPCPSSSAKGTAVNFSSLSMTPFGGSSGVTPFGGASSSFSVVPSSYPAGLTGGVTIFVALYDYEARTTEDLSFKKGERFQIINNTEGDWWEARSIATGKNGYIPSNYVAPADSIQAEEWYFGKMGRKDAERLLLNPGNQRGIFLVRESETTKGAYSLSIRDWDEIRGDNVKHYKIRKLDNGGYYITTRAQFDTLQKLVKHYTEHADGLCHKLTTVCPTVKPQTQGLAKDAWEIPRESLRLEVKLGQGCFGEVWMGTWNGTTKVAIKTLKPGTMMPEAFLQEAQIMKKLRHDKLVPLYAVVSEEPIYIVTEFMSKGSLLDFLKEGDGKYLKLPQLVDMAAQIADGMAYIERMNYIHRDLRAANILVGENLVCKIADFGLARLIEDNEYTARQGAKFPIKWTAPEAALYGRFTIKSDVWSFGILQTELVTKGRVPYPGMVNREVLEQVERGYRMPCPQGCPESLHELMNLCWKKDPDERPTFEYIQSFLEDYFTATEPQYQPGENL
Test [2] deals with T1, Non-receptor tyrosine-protein kinase TNK1 (Homo sapiens) (UniProt Q13470).
T1 sequence (whole entry): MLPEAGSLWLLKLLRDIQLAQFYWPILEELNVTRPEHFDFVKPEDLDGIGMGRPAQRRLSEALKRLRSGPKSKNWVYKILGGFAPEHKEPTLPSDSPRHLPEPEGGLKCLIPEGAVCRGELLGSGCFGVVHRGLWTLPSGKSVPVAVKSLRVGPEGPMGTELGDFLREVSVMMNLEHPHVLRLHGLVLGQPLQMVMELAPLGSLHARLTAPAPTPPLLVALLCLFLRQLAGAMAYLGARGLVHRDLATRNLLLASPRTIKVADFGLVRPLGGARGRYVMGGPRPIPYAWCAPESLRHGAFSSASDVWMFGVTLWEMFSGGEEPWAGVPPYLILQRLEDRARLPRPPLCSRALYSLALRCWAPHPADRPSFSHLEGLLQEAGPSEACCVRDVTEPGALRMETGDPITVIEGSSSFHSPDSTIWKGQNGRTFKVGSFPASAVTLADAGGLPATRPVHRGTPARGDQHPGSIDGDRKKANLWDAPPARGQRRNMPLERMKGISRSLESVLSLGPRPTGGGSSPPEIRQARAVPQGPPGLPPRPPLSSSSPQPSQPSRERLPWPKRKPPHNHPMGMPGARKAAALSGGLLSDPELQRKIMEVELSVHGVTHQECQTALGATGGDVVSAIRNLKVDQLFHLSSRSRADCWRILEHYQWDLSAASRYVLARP
The test can be described thus: Inhibition of TNK1 (unknown origin) transfected in mouse Ba/F3 cells at 5 uM after 24 hrs. The class given is cell-based. Particulars: BaF3.

Test [3] has as its target Tyrosine-protein kinase SYK (Homo sapiens) (UniProt P43405). Briefly: Inhibition of SYK (unknown origin) transfected in mouse Ba/F3 cells at 5 uM after 24 hrs. Format: cell-based. Particulars: BaF3.
The target in test [4] is Proto-oncogene tyrosine-protein kinase Src (Homo sapiens) (UniProt P12931). Briefly: Inhibition of SRC (unknown origin) transfected in mouse Ba/F3 cells at 5 uM after 24 hrs. The class given is cell-based. Particulars: BaF3.
Proto-oncogene tyrosine-protein kinase Src (Homo sapiens), sequence (P12931 2-536 limits assumed): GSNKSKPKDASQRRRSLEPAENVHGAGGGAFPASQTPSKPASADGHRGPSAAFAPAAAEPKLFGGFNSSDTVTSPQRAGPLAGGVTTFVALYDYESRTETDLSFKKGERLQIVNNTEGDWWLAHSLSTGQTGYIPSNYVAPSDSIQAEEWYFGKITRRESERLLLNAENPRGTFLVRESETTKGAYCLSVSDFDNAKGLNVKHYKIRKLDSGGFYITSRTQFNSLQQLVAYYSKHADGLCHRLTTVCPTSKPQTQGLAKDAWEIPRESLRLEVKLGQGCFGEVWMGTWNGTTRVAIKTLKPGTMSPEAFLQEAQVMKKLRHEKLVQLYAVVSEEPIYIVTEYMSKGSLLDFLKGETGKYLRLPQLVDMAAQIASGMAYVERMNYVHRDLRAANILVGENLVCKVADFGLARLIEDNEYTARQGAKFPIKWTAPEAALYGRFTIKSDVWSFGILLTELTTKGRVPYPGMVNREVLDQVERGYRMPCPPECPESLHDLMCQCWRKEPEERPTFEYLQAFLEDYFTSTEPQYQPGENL
For test [5], the target named is Leukocyte tyrosine kinase receptor (Homo sapiens) (UniProt P29376). The test can be described thus: Inhibition of LTK (unknown origin) transfected in mouse Ba/F3 cells at 5 uM after 24 hrs. Particulars: BaF3. The class given is cell-based.
Leukocyte tyrosine kinase receptor (Homo sapiens), sequence (P29376 whole entry): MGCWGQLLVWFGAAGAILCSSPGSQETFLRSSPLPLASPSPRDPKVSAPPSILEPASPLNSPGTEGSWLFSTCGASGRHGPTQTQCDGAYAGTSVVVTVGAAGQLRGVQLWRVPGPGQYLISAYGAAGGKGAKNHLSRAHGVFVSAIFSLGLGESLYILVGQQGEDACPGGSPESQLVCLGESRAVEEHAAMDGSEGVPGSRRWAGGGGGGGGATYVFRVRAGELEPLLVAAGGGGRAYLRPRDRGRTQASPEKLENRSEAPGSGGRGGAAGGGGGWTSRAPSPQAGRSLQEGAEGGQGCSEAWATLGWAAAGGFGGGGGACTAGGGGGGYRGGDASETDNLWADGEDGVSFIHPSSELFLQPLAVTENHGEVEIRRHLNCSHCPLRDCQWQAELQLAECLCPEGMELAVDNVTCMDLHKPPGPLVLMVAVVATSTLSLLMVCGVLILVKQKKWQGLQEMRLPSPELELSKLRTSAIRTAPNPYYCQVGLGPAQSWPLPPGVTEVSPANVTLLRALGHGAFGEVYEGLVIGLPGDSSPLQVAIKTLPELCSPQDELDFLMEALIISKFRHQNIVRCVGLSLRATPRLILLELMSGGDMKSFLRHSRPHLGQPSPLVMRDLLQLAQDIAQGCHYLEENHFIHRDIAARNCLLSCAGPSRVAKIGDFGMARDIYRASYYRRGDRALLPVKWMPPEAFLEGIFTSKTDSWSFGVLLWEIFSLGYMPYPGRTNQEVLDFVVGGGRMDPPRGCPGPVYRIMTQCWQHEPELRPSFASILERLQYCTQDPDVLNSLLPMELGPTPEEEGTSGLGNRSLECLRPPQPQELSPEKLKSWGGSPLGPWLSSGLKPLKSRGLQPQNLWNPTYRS
The target of test [6] is Tyrosine-protein kinase Fyn (Homo sapiens) (UniProt P06241). The test can be described thus: Inhibition of FYN (unknown origin) transfected in mouse Ba/F3 cells at 5 uM after 24 hrs. The class given is cell-based. Particulars: BaF3. In short, it runs like this:
(§1)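 Kinase specificity panel: each Ba/F3 line transformed with one of 24 tyrosine kinases depends on that kinase to grow. Cells were given compound at 1 or 5 µM for 24 h, with DMSO as comparator. Percentage growth was read by ATP-lite luminescence and reported as mean ± SEM.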

Test [7] has as its target Vascular endothelial growth factor receptor 3 (Homo sapiens) (UniProt P35916). The test can be described thus: Inhibition of FLT4 (unknown origin) transfected in mouse Ba/F3 cells at 5 uM after 24 hrs. Format: cell-based. Particulars: BaF3. In short, it runs like this: as §1
The target in test [8] is Fibroblast growth factor receptor 3 (Homo sapiens) (UniProt P22607). The test can be described thus: Inhibition of FGFR3 (unknown origin) transfected in mouse Ba/F3 cells at 5 uM after 24 hrs. The class given is cell-based. Particulars: BaF3. In short, it runs like this: as §1
In test [9] the target is Ephrin type-A receptor 5 (Homo sapiens) (UniProt P54756). Briefly: Inhibition of EPHA5 (unknown origin) transfected in mouse Ba/F3 cells at 5 uM after 24 hrs. Format: cell-based. Particulars: BaF3. In short, it runs like this: as §1
Test [10] deals with Epidermal growth factor receptor (Homo sapiens) (UniProt P00533). The test can be described thus: Inhibition of EGFR (unknown origin) transfected in mouse Ba/F3 cells at 5 uM after 24 hrs. Format: cell-based. Particulars: BaF3. The essentials: as §1
Test [11] deals with Tyrosine-protein kinase receptor UFO (Homo sapiens) (UniProt P30530). Briefly: Inhibition of AXL (unknown origin) transfected in mouse Ba/F3 cells at 5 uM after 24 hrs. The class given is cell-based. Particulars: BaF3. In short, it runs like this: as §1
Test [12] deals with Tyrosine-protein kinase ABL2 (Homo sapiens) (UniProt P42684). Briefly: Inhibition of ABL2 (unknown origin) transfected in mouse Ba/F3 cells at 5 uM after 24 hrs. Particulars: BaF3. Format: cell-based. In short, it runs like this:
as §1

For test [13], the system named is BaF3. Briefly: Cytotoxicity against mouse BA/F3 cells transfected with […] at 1 uM after 24 hrs by plate reader analysis. Format: functional, cell-based.
Test [14] relates to MV4-11. Briefly: Cytotoxicity against human MV4-11 cells after 24 hrs by plate reader analysis. The class given is functional, cell-based. Particulars: MV4-11, 24 h. In short, it runs like this:
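Cells in RPMI 1640 with 10% FBS at 37 °C and 5% CO2 were seeded at 100,000 cells/ml. They were treated for 24 h at 8 concentrations (50–6400 nM), each in triplicate, with DMSO as negative control. Viable cells were measured by ATP-lite luminescence, and EC50 was taken from dose–response curves.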

Test [15] has as its target T2, Ephrin type-A receptor 8 (Homo sapiens) (UniProt P29322).
T2 sequence (whole entry): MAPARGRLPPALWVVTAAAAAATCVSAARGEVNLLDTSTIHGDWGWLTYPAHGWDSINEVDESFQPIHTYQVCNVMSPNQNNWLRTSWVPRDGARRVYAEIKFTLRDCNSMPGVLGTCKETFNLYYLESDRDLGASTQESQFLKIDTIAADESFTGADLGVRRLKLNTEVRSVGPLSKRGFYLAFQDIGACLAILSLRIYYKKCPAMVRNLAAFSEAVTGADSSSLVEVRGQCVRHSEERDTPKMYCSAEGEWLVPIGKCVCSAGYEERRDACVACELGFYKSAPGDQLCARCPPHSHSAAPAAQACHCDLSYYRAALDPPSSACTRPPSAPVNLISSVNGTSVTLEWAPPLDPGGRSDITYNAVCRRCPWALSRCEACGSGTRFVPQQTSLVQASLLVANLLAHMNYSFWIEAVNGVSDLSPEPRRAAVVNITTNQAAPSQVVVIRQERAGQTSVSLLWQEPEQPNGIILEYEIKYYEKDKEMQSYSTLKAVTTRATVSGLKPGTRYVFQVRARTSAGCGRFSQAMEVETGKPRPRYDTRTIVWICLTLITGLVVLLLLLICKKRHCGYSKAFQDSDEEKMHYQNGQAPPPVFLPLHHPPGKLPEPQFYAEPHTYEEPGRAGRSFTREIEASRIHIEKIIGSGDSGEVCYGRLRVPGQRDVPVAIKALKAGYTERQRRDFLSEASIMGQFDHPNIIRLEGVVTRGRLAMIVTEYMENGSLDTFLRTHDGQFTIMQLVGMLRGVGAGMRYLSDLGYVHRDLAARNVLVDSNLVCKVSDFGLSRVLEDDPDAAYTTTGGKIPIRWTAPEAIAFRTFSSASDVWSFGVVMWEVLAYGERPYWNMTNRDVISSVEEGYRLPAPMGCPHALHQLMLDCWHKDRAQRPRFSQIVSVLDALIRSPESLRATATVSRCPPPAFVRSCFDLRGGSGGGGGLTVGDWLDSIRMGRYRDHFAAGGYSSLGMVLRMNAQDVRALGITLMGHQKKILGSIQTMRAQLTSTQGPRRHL
Briefly: Inhibition of EPHA8 (unknown origin) transfected in mouse Ba/F3 cells up to 1 uM. Format: cell-based. Particulars: BaF3.

Test [16] has as its target Tyrosine-protein kinase ABL2 (Homo sapiens) (UniProt P42684). The test can be described thus: Inhibition of ABL2 (unknown origin) transfected in mouse Ba/F3 cells up to 1 uM. Format: cell-based. Particulars: BaF3.

Tyrosine-protein kinase ABL2 (Homo sapiens), sequence (P42684 whole entry): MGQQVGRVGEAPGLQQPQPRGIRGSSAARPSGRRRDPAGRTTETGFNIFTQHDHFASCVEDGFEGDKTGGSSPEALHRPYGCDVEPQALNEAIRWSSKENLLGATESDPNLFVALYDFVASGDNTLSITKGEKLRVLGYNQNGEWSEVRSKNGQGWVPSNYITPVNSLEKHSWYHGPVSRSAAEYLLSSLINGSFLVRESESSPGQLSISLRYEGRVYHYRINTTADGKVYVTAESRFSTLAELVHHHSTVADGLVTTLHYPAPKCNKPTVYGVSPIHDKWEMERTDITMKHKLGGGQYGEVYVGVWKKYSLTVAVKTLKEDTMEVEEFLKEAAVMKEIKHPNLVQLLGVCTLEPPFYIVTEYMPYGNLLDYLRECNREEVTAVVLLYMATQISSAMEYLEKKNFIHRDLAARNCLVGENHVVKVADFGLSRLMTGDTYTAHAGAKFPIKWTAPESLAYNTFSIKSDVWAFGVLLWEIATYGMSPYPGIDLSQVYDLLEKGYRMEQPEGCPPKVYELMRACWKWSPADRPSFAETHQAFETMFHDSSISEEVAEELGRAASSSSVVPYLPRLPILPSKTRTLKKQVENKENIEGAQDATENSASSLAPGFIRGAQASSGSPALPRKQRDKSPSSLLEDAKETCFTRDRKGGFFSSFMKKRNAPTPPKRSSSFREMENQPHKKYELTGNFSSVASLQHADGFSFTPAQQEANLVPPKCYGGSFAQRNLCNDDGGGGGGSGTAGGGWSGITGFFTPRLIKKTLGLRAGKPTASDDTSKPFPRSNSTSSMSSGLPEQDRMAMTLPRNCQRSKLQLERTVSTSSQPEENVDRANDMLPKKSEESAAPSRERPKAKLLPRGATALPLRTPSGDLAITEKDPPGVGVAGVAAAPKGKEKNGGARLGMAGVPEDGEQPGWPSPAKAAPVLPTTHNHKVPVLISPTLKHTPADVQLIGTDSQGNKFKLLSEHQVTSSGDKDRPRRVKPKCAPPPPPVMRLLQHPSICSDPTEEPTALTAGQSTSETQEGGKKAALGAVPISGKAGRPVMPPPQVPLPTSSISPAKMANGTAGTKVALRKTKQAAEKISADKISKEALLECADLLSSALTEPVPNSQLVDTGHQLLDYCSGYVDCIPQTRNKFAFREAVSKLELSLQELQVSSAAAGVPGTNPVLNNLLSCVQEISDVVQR
Tyrosine-protein kinase Fyn (Homo sapiens), sequence (P06241 2-537 limits assumed): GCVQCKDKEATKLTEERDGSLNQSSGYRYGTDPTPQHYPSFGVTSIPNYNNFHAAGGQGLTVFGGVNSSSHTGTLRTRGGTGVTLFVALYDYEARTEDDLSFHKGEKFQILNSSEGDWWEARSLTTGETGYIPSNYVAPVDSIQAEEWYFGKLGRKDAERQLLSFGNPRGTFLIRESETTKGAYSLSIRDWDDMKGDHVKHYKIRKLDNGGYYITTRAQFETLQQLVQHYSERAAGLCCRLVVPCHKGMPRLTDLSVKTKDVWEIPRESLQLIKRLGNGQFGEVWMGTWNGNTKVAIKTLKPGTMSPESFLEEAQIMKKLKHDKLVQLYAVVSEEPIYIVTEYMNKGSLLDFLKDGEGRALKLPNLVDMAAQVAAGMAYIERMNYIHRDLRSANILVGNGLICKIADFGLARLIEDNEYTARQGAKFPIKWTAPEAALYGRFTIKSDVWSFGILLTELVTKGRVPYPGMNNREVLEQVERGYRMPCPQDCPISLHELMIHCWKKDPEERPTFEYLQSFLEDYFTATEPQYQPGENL
Vascular endothelial growth factor receptor 3 (Homo sapiens), sequence (P35916 whole entry): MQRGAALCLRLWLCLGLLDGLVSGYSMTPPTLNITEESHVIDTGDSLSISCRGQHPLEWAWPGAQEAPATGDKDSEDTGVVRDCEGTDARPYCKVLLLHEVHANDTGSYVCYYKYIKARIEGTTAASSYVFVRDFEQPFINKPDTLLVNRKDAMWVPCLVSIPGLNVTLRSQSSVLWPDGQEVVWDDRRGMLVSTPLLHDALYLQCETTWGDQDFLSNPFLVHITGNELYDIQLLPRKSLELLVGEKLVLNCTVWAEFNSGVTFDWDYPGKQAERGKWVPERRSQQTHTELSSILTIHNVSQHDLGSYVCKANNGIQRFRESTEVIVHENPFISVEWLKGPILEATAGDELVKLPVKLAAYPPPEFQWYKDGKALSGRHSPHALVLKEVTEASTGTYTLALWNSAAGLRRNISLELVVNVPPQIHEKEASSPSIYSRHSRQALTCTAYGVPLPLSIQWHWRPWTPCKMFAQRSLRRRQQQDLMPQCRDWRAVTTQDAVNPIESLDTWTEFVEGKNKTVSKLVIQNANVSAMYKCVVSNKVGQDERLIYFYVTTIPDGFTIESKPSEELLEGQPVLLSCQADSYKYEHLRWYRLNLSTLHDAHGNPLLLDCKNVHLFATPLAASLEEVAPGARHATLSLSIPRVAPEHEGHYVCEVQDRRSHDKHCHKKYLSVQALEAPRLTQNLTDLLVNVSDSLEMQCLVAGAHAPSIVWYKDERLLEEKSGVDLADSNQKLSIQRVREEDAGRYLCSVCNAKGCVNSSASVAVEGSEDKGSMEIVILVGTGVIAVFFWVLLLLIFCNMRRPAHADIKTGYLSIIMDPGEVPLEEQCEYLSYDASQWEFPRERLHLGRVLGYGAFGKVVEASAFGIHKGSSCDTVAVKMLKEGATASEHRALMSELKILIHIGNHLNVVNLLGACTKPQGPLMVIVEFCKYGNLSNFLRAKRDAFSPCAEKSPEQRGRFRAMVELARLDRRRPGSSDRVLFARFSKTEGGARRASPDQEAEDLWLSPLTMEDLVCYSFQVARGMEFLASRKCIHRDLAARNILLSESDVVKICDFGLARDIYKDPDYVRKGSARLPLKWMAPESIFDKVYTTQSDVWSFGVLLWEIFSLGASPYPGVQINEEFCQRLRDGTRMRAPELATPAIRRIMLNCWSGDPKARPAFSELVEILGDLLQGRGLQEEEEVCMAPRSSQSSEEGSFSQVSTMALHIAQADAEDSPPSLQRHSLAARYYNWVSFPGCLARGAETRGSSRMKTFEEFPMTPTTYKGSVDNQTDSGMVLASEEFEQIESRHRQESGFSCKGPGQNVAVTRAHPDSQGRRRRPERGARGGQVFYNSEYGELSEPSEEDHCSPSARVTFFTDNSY

As for `Cc1ccc(-n2cnc3cc(Nc4nnc(C)c5ccccc45)ccc32)cc1`, the inhibition result in [1], in test [2], in [3], in [4], in test [5] and in [6] was “inactive” throughout. Also, the inhibition entry in [7], in test [8], in test [9], in test [10], in test [11] and in test [12] was “inactive” each time. Further, the outcome in test [13] was Active.
`COc1ccc(C(=O)Nc2cc(-c3ccccc3)[nH]n2)cc1`: the outcome in [13] was Active. In [14], this molecule yielded an EC50 of 142 nM.
Take `Fc1ccc(-c2n[nH]cc2-c2ccncc2)cc1Cl`: the inhibition result in test [15], in test [16], in test [1], in test [2], in [3] and in test [5] was “inactive” each time. For the same molecule, the inhibition result in test [6], in [7], in test [8], in test [10] and in [11] was “inactive” throughout. Besides, the inhibition result in test [4], in test [9] and in test [12] was “Active” in each case.

As usually defined, the EC50 is the concentration that produces a half-maximal response.
